Measured values: the M2OR odorant receptor database
Numbering of substitutions follows the chain as printed.

Legend:
Conditions in all cases: stereoisomer not certain
OR51B5 (Homo sapiens) = target: T1, OR51B5 (Homo sapiens) (UniProt Q9H339)
T1 sequence (whole entry): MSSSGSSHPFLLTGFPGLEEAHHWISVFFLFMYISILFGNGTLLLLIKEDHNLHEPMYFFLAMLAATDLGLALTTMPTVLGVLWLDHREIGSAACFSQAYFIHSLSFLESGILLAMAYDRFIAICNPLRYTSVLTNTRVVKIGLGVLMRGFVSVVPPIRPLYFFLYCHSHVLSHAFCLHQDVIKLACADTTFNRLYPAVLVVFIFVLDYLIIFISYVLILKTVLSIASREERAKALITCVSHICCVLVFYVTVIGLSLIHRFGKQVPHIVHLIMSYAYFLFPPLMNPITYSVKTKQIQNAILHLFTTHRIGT
Procedure, shortened: (§1)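 Each entry records the cell line, G-protein, co-transfected protein and tags used. Methods varied with the source, often transient luciferase assays in mammalian cell lines. A receptor–molecule pair is called responsive (active) if the original authors judged its signal statistically different from baseline and non-responsive (inactive) otherwise.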

OR4S2 (Homo sapiens) = target: T2, OR4S2 (Homo sapiens) (UniProt Q8NH73)
T2 sequence (whole entry): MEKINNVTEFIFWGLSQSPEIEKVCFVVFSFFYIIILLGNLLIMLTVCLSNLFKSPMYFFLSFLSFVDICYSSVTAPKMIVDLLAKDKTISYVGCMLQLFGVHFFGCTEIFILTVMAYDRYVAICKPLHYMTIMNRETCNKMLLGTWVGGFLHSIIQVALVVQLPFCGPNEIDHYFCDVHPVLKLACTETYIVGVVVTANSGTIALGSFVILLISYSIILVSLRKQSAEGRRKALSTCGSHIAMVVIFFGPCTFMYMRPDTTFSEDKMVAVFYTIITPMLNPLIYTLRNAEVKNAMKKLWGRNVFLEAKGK
Procedure, shortened: as §1

OR4X1 (Homo sapiens) = target: T3, OR4X1 (Homo sapiens) (UniProt Q8NH49)
T3 sequence (whole entry): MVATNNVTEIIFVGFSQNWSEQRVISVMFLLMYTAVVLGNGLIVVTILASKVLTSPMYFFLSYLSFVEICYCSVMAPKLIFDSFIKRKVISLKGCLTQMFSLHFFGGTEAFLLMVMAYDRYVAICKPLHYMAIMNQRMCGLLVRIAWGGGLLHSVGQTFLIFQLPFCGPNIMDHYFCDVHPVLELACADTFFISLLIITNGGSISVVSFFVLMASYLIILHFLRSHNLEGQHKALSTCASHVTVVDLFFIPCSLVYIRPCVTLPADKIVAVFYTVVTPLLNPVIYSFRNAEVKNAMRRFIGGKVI
Procedure, shortened: as §1

OR4X2 (Homo sapiens) = target: T4, OR4X2 (Homo sapiens) (UniProt Q8NGF9)
T4 sequence (whole entry): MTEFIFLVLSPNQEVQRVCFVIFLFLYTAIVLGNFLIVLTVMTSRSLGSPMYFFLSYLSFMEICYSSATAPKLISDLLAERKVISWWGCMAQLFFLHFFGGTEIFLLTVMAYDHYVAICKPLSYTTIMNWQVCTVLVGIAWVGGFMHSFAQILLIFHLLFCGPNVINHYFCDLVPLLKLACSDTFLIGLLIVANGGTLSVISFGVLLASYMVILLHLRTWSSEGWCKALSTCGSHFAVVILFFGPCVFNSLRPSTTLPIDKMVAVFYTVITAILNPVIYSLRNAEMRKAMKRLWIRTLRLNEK
Procedure, shortened: as §1

OR51A2 (Homo sapiens) = target: T5, OR51A2 (Homo sapiens) (UniProt Q8NGJ7)
T5 sequence (whole entry): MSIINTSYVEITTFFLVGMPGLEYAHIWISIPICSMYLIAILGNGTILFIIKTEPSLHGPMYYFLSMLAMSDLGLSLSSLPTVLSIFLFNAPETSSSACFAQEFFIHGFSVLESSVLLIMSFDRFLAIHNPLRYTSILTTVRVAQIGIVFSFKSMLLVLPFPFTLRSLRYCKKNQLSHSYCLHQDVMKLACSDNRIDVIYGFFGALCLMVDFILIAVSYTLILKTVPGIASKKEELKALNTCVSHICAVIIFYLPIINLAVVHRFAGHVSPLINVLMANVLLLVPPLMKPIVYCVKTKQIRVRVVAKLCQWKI
Procedure, shortened: as §1

OR51A4 (Homo sapiens) = target: T6, OR51A4 (Homo sapiens) (UniProt Q8NGJ6)
T6 sequence (whole entry): T5 sequence (whole entry) with G59E, T94I, S97N, S167N, P227L, E235Q, G267R, M288T, K289N, W311R
Procedure, shortened: as §1

OR51A7 (Homo sapiens) = target: T7, OR51A7 (Homo sapiens) (UniProt Q8NH64)
T7 sequence (whole entry): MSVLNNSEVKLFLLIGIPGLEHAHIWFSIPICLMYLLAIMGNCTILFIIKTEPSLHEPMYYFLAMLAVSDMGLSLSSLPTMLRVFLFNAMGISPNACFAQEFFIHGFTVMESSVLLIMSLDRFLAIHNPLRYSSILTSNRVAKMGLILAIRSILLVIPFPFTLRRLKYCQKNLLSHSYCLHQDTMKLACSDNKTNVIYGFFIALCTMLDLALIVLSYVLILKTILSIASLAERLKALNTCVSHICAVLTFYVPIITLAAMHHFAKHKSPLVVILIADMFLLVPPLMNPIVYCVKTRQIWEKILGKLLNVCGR
Procedure, shortened: as §1

OR51B2 (Homo sapiens) = target: T8, OR51B2 (Homo sapiens) (UniProt Q9Y5P1)
T8 sequence (whole entry): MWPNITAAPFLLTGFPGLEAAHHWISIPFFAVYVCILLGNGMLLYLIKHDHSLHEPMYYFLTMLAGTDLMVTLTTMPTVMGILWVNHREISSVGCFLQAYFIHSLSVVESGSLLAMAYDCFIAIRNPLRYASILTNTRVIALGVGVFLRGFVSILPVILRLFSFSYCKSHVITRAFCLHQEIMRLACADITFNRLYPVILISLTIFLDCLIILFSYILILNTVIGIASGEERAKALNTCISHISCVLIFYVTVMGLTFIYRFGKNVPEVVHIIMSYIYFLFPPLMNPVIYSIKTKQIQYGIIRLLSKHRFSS
Procedure, shortened: as §1

OR51B4 (Homo sapiens) = target: T9, OR51B4 (Homo sapiens) (UniProt Q9Y5P0)
T9 sequence (whole entry): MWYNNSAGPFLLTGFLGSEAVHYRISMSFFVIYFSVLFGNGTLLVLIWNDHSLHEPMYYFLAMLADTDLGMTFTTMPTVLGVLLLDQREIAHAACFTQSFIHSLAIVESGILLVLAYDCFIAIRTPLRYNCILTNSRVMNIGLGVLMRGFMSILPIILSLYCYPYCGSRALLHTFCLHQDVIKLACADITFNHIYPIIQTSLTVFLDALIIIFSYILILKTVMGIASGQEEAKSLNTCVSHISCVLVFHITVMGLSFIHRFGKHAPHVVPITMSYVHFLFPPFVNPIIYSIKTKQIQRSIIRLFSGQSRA
Procedure, shortened: as §1

OR51B6 (Homo sapiens) = target: T10, OR51B6 (Homo sapiens) (UniProt Q9H340)
T10 sequence (whole entry): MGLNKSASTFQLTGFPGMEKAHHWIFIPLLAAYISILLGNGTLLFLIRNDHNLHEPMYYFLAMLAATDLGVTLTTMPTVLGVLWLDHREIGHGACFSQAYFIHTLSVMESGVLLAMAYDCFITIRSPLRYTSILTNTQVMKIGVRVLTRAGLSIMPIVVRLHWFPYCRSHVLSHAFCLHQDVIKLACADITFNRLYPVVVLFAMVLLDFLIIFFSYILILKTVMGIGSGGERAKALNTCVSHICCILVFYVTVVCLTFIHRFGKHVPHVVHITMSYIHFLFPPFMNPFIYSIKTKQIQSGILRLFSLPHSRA
Procedure, shortened: as §1

OR51D1 (Homo sapiens) = target: T11, OR51D1 (Homo sapiens) (UniProt Q8NGF3)
T11 sequence (whole entry): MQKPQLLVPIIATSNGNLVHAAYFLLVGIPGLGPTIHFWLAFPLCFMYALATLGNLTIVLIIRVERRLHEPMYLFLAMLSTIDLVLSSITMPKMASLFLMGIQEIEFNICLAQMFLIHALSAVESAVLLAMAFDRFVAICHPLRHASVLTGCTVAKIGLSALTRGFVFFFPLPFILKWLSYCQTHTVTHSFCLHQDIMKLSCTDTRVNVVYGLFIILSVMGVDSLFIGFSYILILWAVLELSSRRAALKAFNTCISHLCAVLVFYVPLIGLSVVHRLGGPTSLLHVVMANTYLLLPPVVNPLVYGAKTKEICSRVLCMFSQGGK
Procedure, shortened: as §1

OR51E1 (Homo sapiens) [1] = target: T12, OR51E1 (Homo sapiens) (UniProt Q8TCB6)
T12 sequence (whole entry): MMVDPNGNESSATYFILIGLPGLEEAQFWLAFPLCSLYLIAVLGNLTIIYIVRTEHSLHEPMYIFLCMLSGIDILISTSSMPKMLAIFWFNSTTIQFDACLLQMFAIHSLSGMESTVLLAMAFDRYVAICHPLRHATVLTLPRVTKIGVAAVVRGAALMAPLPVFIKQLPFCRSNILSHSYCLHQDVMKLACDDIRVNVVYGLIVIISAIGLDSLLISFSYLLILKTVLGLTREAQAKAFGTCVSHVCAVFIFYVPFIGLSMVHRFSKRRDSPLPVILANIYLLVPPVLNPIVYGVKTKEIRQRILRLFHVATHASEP
Procedure, shortened: as §1

OR51E2 (Homo sapiens) = target: T13, OR51E2 (Homo sapiens) (UniProt Q9H255)
T13 sequence (whole entry): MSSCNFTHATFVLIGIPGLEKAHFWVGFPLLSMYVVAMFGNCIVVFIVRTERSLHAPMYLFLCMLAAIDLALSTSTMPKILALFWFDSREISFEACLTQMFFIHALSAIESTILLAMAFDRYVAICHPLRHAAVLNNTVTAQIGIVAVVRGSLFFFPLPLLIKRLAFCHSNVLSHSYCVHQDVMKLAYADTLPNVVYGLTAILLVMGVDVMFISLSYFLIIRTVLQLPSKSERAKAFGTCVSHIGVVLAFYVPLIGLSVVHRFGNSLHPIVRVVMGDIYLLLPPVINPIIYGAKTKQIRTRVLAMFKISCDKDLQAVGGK
Procedure, shortened: as §1

OR51F2 (Homo sapiens) = target: T14, OR51F2 (Homo sapiens) (UniProt Q8NH61)
T14 sequence (whole entry): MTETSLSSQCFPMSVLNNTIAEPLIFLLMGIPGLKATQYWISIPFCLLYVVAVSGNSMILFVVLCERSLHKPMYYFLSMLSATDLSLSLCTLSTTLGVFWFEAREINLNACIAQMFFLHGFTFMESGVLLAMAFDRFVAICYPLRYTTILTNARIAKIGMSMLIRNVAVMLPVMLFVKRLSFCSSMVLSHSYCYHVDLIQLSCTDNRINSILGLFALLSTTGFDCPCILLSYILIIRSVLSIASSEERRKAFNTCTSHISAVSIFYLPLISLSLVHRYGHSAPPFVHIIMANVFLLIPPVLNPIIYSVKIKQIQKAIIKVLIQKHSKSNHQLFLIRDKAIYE
Procedure, shortened: as §1

OR51G1 (Homo sapiens) = target: T15, OR51G1 (Homo sapiens) (UniProt Q8NGK1)
T15 sequence (whole entry): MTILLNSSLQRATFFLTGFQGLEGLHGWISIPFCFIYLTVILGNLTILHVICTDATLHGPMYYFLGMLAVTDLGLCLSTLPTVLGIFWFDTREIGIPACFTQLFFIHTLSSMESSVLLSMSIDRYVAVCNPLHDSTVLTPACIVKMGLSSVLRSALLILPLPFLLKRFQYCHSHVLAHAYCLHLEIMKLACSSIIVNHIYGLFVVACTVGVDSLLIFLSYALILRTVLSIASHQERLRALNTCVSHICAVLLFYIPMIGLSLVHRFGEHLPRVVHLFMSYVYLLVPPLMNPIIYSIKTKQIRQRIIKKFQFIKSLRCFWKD
Procedure, shortened: as §1

OR51G2 (Homo sapiens) = target: T16, OR51G2 (Homo sapiens) (UniProt Q8NGK0)
T16 sequence (whole entry): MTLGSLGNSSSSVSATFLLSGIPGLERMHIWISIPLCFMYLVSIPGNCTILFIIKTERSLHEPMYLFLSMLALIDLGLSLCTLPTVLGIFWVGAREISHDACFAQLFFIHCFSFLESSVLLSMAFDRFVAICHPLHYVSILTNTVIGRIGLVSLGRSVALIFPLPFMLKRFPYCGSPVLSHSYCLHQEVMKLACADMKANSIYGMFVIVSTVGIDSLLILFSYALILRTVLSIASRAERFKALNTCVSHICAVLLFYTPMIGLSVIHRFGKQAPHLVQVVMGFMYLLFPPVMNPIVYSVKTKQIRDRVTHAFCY
Procedure, shortened: as §1

OR51I1 (Homo sapiens) = target: T17, OR51I1 (Homo sapiens) (UniProt Q9H343)
T17 sequence (whole entry): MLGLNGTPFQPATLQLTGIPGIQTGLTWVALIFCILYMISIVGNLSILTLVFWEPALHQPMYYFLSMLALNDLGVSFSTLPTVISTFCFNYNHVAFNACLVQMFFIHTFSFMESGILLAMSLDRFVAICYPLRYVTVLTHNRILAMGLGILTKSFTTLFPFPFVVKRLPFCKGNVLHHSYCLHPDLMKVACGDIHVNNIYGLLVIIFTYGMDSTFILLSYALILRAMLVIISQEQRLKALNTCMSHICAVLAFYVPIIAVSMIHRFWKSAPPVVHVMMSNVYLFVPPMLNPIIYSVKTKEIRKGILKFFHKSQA
Procedure, shortened: as §1

OR51E1 (Homo sapiens) [2] = target: T18, OR51E1 (Homo sapiens) (UniProt Q8TCB6); remark: listed apart in the source
T18 sequence (whole entry): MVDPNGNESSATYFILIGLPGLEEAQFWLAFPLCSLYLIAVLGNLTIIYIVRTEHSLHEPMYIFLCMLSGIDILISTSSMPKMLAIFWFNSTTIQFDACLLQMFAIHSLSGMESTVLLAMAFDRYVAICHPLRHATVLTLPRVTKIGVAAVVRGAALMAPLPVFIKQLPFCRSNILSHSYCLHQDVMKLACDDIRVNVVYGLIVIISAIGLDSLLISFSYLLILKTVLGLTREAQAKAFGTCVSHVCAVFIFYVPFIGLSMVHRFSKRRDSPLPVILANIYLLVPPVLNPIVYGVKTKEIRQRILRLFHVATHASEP
Procedure, shortened: as §1

Measured: odorant receptor agonist call

CCC(C)CO (stereo not given)
inactive: OR51B5 (Homo sapiens)

CC1=C(O)C(=O)OC1C (stereo not given)
not listed: OR51E1 (Homo sapiens) [2]
inactive: all other assays above

CC(O)C(=O)[O-].[H+] (stereo not given)
inactive: OR51B5 (Homo sapiens)

CCCC(S)CCOC(C)=O (stereo not given)
not listed: OR51E1 (Homo sapiens) [2]
inactive: all other assays above

CCCCCCCCC(=O)O
active: OR51E1 (Homo sapiens) [2]
inactive: OR51A4 (Homo sapiens) | OR51E2 (Homo sapiens)

C=C1CCC2CC1C2(C)C (stereo not given)
inactive: OR51B5 (Homo sapiens)
